In ChEMBL document CHEMBL1157137, “Design, synthesis and biological evaluation of piperazine analogues as CB1 cannabinoid receptor ligands” (Bioorg Med Chem, 2008):

Experiments:
Cannabinoid receptor 2 = Cannabinoid receptor 2 (Homo sapiens, UniProt P34972); assay: Displacement of [3H]WIN-55212-2 from human CB2 receptor expressed in CHOK1 cells; assay type: cell-based, CHO-K1
Procedure, shortened: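 Membranes were from CHO K-1 cells transfected with human CB2. They were incubated with 3 nM [3H]WIN55,212-2 and varied ligand concentrations in TME/0.5% fatty-acid-free BSA, 1 h at 30 °C. Bound ligand was separated on 0.1% PEI-soaked GF/B filters, washed five times with ice-cold 0.1% BSA buffer, and counted by scintillation. IC50 from single determinations.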

Cannabinoid receptor 1 [1] = molecular target: Cannabinoid receptor 1 (Homo sapiens, UniProt P21554); assay: Antagonist activity at human CB1 receptor expressed in CHOK1 cells by luciferase assay; assay type: functional, cell-based, CHO-K1
Chain of Cannabinoid receptor 1 (Homo sapiens, UniProt P21554) (P21554 whole entry): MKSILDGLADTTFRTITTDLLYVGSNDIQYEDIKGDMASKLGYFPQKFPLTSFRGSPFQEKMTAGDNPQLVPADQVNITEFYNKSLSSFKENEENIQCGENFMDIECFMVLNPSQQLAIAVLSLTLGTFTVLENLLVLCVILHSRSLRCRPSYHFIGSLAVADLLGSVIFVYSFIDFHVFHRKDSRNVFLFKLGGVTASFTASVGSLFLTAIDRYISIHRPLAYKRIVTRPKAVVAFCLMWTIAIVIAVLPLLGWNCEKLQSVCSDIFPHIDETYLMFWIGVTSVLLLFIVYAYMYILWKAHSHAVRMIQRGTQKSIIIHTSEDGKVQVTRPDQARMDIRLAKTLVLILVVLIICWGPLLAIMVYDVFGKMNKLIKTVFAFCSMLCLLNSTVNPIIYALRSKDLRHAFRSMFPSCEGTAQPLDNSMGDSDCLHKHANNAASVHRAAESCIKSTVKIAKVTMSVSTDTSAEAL

Cannabinoid receptor 1 [2] = molecular target: Cannabinoid receptor 1 (Rattus norvegicus, UniProt P20272); assay: Displacement of [3H]CP-55940 from CB1 receptor in Sprague-Dawley rat cerebella membrane
Chain of Cannabinoid receptor 1 (Rattus norvegicus, UniProt P20272) (P20272 whole entry): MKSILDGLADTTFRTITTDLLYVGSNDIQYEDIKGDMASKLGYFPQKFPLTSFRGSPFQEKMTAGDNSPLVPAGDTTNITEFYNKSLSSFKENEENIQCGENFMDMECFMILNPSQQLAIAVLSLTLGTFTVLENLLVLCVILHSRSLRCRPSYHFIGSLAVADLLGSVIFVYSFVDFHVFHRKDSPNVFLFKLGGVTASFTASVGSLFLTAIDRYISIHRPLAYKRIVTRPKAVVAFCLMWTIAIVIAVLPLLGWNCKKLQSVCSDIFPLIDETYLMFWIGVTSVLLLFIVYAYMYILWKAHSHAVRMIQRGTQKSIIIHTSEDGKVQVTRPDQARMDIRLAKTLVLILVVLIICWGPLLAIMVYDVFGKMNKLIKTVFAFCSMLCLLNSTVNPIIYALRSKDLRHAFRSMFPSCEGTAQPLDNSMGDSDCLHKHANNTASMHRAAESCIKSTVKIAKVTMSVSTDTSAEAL
Procedure, shortened: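 Male Sprague–Dawley rat (200–300 g) cerebellar membranes incubated with 3 nM [3H]CP55,940 and varied ligand concentrations in TME buffer with 0.5% fatty-acid-free BSA, 1 h at 30 °C. Filtered over PEI-soaked GF/B filters, washed five times with ice-cold buffer containing 0.1% BSA, then counted by liquid scintillation. IC50 from single determinations.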

Chain of Cannabinoid receptor 2 (P34972 whole entry): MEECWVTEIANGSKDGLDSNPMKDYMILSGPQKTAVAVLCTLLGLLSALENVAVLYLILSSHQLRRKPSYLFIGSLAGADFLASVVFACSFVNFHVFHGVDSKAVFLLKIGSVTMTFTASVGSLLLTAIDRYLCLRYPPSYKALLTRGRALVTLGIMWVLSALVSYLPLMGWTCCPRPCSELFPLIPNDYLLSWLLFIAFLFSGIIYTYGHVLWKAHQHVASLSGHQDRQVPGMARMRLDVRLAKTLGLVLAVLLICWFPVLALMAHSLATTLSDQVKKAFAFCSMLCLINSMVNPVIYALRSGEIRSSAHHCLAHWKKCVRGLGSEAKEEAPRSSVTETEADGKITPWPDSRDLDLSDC

SMILES | IC50 (Cannabinoid receptor 2) [nM] | IC50 (Cannabinoid receptor 1 [1]) [nM] | IC50 (Cannabinoid receptor 1 [2]) [nM]
O=C(NC1CCCCC1)N1CCN(C(c2ccc(Cl)cc2)c2cccc(Cl)c2Cl)CC1 (stereo not drawn) | > 10000 | 441 | 186
Cc1ccccc1C(c1ccc(Cl)cc1)N1CCN(C(=O)NCC2CCCCC2)CC1 (stereo not drawn) | > 10000 | 340 | 291
O=C(NCC1CCCCC1)N1CCN(C(c2ccc(Cl)cc2)c2ccccc2Cl)CC1 (stereo not drawn) | > 10000 | 273 | 189
CCCCCC(=O)N1CCN(C(c2ccc(Cl)cc2)c2ccc(Cl)cc2Cl)CC1 (stereo not drawn) |  |  | 257
CC(C)(C)NC(=O)N1CCN(C(c2ccc(Cl)cc2)c2ccccc2C(F)(F)F)CC1 (stereo not drawn) |  |  | 2050
CC(C)(C)NC(=O)N1CCN(C(c2ccc(Br)cc2)c2ccccc2Cl)CC1 (stereo not drawn) | 4950 | 286 | 237
CC(C)(C)NC(=O)N1CCN(C(c2ccc(Cl)cc2)c2cccc(Cl)c2Cl)CC1 (stereo not drawn) | > 10000 | 316 | 783
O=C(NCC1CCCCC1)N1CCN(C(c2ccc(Cl)cc2)c2cccc(Cl)c2Cl)CC1 (stereo not drawn) |  |  | 2000
O=C(NCC1CCCCC1)N1CCN(C(c2ccc(Cl)cc2)c2ccccc2C(F)(F)F)CC1 (stereo not drawn) | > 10000 | 798 | 526
O=C(NC1CCCCCC1)N1CCN(C(c2ccc(Br)cc2)c2ccccc2Cl)CC1 (stereo not drawn) | > 10000 | 49.4 | 82.3
Cc1ccccc1C(c1ccc(Cl)cc1)N1CCN(C(=O)NC2CCCCCC2)CC1 (stereo not drawn) | > 10000 | 163 | 151
O=C(NC1CCCCC1)N1CCN(C(c2ccc(Br)cc2)c2ccccc2Cl)CC1 (stereo not drawn) | > 10000 | 62.8 | 103
O=C(NC1CCCCC1)N1CCN(C(c2ccc(Cl)cc2)c2ccc(Cl)cc2)CC1 |  |  | 914
O=C(C1CCCCC1)N1CCN(C(c2ccc(Cl)cc2)c2ccc(Cl)cc2)CC1 |  |  | 1390
CC(C)(C)NC(=O)N1CCN(C(c2ccc(Cl)cc2)c2ccccc2Cl)CC1 (stereo not drawn) | 4820 | 443 | 122
CC(C)(C)NC(=O)N1CCN(C(c2ccc(Cl)cc2)c2ccc(Cl)cc2Cl)CC1 (stereo not drawn) |  |  | 2000

SMILES | IC50 (Cannabinoid receptor 2) [nM] | IC50 (Cannabinoid receptor 1 [1]) [nM] | IC50 (Cannabinoid receptor 1 [2]) [nM]
O=C(NCC1CCCCC1)N1CCN(C(c2ccc(Cl)cc2)c2ccc(Cl)cc2Cl)CC1 (stereo not drawn) | > 10000 | 1040 | 262
O=C(NC1CCCCC1)N1CCN(C(c2ccc(Cl)cc2)c2ccc(Cl)cc2Cl)CC1 (stereo not drawn) | > 10000 | 367 | 104
O=C(NC1CCCCCC1)N1CCN(C(c2ccc(Cl)cc2)c2ccccc2Cl)CC1 (stereo not drawn) | > 10000 | 226 | 66.5
Cc1ccccc1C(c1ccc(Cl)cc1)N1CCN(C(=O)NC2CCCCC2)CC1 (stereo not drawn) | > 10000 | 195 | 248
Cc1ccccc1C(c1ccc(Cl)cc1)N1CCN(C(=O)NC(C)(C)C)CC1 (stereo not drawn) | > 10000 | 334 | 680
O=C(NC1CCCCC1)N1CCN(C(c2ccc(Cl)cc2)c2ccccc2Cl)CC1 (stereo not drawn) | > 10000 | 128 | 72.8
O=C(NCC1CCCCC1)N1CCN(C(c2ccc(Br)cc2)c2ccccc2Cl)CC1 (stereo not drawn) | > 10000 | 146 | 127
O=C(NC1CCCCCC1)N1CCN(C(c2ccc(Cl)cc2)c2ccccc2C(F)(F)F)CC1 (stereo not drawn) | > 10000 | 204 | 141
O=C(NC1CCCCC1)N1CCN(C(c2ccc(Cl)cc2)c2ccccc2C(F)(F)F)CC1 (stereo not drawn) | > 10000 | 186 | 163
O=C(NC1CCCCCC1)N1CCN(C(c2ccc(Cl)cc2)c2cccc(Cl)c2Cl)CC1 (stereo not drawn) | > 10000 | 424 | 158
O=C(NC1CCCCC1)C(=O)N1CCN(C(c2ccc(Cl)cc2)c2ccccc2Cl)CC1 (stereo not drawn) |  |  | 226
CCCCCC(=O)N1CCN(C(c2ccc(Cl)cc2)c2ccc(Cl)cc2)CC1 |  |  | 1150
O=C(NC1CCCCCC1)N1CCN(C(c2ccc(Cl)cc2)c2ccc(Cl)cc2Cl)CC1 (stereo not drawn) | > 10000 | 729 | 89.2
O=C(C1CCC1)N1CCN(C(c2ccc(Cl)cc2)c2ccc(Cl)cc2)CC1 |  |  | 1070
O=C(NC1CCCCCC1)C(=O)N1CCN(C(c2ccc(Cl)cc2)c2ccccc2Cl)CC1 (stereo not drawn) |  |  | 229
